Experimental data as given in ChEMBL document CHEMBL1130143, “Probes for narcotic receptor-mediated phenomena. 25. Synthesis and evaluation of N-alkyl-substituted (alpha-piperazinylbenzyl)benzamides as novel, highly selective delta opioid receptor agonists” (J Med Chem, 1997).

Experiments:
[1] = biological target: Opioid receptors; mu & delta (Rattus norvegicus) (UniProt P33533+P33535); test: Binding affinity ratio on mu opioid receptor( rat brain membranes) with respect to delta opioid receptor (rat brain membranes)
Sequence of Opioid receptors; mu & delta (Rattus norvegicus) (P33533 whole entry, looked up): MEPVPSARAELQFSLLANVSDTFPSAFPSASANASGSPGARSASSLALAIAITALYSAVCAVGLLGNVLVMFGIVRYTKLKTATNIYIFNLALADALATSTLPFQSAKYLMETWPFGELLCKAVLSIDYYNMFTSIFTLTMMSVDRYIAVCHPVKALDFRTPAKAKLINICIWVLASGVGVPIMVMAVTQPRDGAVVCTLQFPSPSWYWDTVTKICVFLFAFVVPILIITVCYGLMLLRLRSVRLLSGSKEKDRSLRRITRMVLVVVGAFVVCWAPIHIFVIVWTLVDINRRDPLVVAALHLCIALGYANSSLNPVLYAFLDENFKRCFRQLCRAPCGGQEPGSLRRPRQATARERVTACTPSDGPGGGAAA
Sequence of Opioid receptors; mu & delta (Rattus norvegicus) (P33535 whole entry, looked up): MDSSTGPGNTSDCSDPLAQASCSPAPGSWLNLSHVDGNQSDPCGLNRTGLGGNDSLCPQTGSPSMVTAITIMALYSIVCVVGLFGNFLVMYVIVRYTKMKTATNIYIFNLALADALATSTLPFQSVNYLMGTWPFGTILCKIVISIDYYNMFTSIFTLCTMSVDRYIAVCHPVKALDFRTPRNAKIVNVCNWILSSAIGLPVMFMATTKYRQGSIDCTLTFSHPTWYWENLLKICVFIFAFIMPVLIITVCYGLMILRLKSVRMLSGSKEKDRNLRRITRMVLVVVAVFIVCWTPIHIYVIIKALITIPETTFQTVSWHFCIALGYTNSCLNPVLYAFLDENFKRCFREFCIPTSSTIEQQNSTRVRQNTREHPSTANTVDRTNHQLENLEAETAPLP
Method in brief: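 Ratio of IC50 from [³H]DAMGO binding to rat brain membranes over IC50 from [³H]DADLE binding to rat brain membranes (μ sites blocked with 100 nM DAMGO). Both assays run at 25 °C in Tris-HCl pH 7.4, nine concentrations, run twice.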

[2] = biological target: Opioid receptors; mu & delta (Homo sapiens) (UniProt P41143+P35372); test: Relative binding affinity to mu and delta opioid receptors; type: protein assay
Sequence of Opioid receptors; mu & delta (Homo sapiens) (P35372 whole entry, looked up): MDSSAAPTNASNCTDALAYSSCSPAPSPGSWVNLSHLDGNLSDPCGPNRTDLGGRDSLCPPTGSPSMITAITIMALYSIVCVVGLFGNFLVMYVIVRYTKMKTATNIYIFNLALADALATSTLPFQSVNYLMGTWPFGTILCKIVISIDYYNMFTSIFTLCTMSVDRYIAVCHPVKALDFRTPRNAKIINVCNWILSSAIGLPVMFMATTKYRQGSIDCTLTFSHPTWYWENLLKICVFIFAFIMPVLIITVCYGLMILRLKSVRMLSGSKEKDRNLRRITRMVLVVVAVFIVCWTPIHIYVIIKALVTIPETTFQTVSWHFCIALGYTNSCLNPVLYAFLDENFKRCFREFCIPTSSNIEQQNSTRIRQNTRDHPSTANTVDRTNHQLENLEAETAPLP
Sequence of Opioid receptors; mu & delta (Homo sapiens) (P41143 whole entry, looked up): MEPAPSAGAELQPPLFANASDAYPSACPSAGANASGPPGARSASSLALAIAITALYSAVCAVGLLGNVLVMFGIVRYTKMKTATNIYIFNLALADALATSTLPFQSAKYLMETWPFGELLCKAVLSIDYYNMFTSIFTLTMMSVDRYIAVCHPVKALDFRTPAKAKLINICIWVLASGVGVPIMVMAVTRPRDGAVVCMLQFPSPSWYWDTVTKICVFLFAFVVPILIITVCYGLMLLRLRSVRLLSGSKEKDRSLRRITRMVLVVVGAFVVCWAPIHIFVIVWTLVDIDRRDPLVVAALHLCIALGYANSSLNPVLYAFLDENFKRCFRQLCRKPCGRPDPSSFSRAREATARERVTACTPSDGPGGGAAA

Mu-type opioid receptor [3] = biological target: Mu-type opioid receptor (Homo sapiens, UniProt P35372); test: Binding affinity for micro receptors by the inhibition of binding of [3H]DAMGO to Opioid receptor mu 1 in human cloned receptors.
Sequence of Mu-type opioid receptor (Homo sapiens, UniProt P35372) (P35372 whole entry): as the sequence (P35372 whole entry, looked up) above
Method in brief: (§1)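 Crude membranes from B82 mouse fibroblasts stably expressing human μ receptor, with 1.0 nM [³H]DAMGO. Samples incubated 3 h at 25 °C; nonspecific binding from 10 μM naltrexone; 10 inhibitor concentrations, with totals in duplicate. Filtered on PEI-treated glass-fiber filters, washed with cold saline, scintillation counted. IC50 by nonlinear regression.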

Cavia porcellus = species: Cavia porcellus; test: Binding affinity ratio of kappa opioid receptor (guinea pig brain membranes) with respect to delta opioid receptor( rat brain membranes); type: cell membranes; conditions: Membrane
Method in brief: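 Ratio of IC50 from [³H]U69,593 binding to μ/δ-depleted guinea pig brain membranes over IC50 from [³H]DADLE binding to rat brain membranes (μ sites blocked with 100 nM DAMGO). Both assays run at 25 °C in Tris-HCl pH 7.4, nine concentrations, run twice.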

[4] = biological target: Delta-type opioid receptor (Homo sapiens, UniProt P41143); test: Binding affinity for Opioid receptor delta 1 by the inhibition of binding of [3H]-p-DPDPE human cloned receptors.
Sequence of Delta-type opioid receptor (Homo sapiens, UniProt P41143) (P41143 whole entry): as the sequence (P41143 whole entry, looked up) above
Method in brief: as §1, with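 “from CHO cells” for “from B82 mouse fibroblasts”, “human δ” for “human μ”, “with 0.75” for “with 1.0”, “nM [³H]-p-Cl-DPDPE.” for “nM [³H]DAMGO.”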

Mu-type opioid receptor [5] = biological target: Mu-type opioid receptor (Rattus norvegicus, UniProt P33535); test: Binding affinity for Opioid receptor mu 1 by the inhibition of binding of [3H]DAMGO in rat brain membranes.; type: cell membranes
Sequence of Mu-type opioid receptor (Rattus norvegicus, UniProt P33535) (P33535 whole entry): as the sequence (P33535 whole entry, looked up) above
Method in brief: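 Rat brain membranes with [³H]DAMGO at 1-3 nM, incubated 4 h at 25 °C in 50 mM Tris-HCl pH 7.4 plus protease inhibitor cocktail. Nonspecific binding measured with 20 μM levallorphan. Radioligand displaced by nine drug concentrations, in two runs. Drugs diluted in 10 mM Tris-HCl pH 7.4 containing 1 mg/mL BSA. IC50 reported.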

[6] = biological target: T1, Delta-type opioid receptor (Rattus norvegicus, UniProt P33533); test: Binding affinity for Opioid receptor delta 1 by the inhibition of binding of [3H]DADAL in rat brain membranes.; type: cell membranes
T1 sequence (P33533 whole entry): as the sequence (P33533 whole entry, looked up) above
Method in brief: (§2)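 Rat brain membranes labelled with [³H]DADLE at 1.7-2.5 nM. Incubation 3-4 h at 25 °C in Tris-HCl pH 7.4 with 100 mM choline chloride, 3 mM MnCl₂, protease inhibitor cocktail and 100 nM DAMGO to block μ sites. Nonspecific binding defined with 20 μM levallorphan. Nine test concentrations, run twice. IC50 reported.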

[7] = biological target: Kappa-type opioid receptor (Cavia porcellus, UniProt P41144); test: Binding affinity for Opioid receptor kappa 1 by the inhibition of binding of [3H]U-69593 in guinea pig brain membranes.; type: cell membranes
Sequence of Kappa-type opioid receptor (P41144 whole entry): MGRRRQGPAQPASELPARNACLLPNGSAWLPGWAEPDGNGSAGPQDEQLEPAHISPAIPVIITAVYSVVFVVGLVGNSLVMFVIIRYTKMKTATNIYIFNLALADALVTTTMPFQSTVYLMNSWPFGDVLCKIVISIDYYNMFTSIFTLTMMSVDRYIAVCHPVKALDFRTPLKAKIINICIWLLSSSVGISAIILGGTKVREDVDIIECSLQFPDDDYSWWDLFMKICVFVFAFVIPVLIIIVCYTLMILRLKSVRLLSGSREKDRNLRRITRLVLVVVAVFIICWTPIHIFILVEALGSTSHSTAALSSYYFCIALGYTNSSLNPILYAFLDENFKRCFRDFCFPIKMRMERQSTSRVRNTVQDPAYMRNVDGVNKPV
Method in brief: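 Guinea pig brain membranes, first depleted of μ and δ sites by pretreatment with irreversible ligands BIT and FIT. Nonspecific binding from 1 μM U69,593. Nine concentrations, run twice. IC50 reported.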

[8] = biological target: T1, Delta-type opioid receptor; test: Binding affinity for Opioid receptor delta 1 as inhibition of [3H]DADAL binding to rat brain membranes; type: cell membranes, Membrane; method in brief: as §2

Structure (SMILES)	Ratio [1]	Mu/delta ratio [2]	IC50 (Mu-type opioid receptor [3])	Ratio (Cavia porcellus)	IC50 [4]	IC50 (Mu-type opioid receptor [5])	IC50 [6]	IC50 [7]	IC50 [8]
C=CCN1C[C@H](C)N([C@H](c2ccc(C(=O)N(C(C)C)C(C)C)cc2)c2cccc(OC)c2)C[C@H]1C	> 352	1370	6840 nM	> 352	5 nM	> 2500 nM	7.1 nM	> 2500 nM	–
C=CCN1C[C@H](C)N([C@@H](c2ccc(C(=O)N3CCCC3)cc2)c2cccc(OC)c2)C[C@H]1C	> 9.4	–	–	> 38	–	> 2500 nM	265 nM	> 10000 nM	–
C=CCN1C[C@H](C)N([C@@H](c2ccc(C(=O)N(C(C)C)C(C)C)cc2)c2cccc(OC)c2)C[C@H]1C	> 7.3	–	–	> 7.3	–	> 2500 nM	344 nM	> 2500 nM	–
C=CCN1C[C@H](C)N([C@@H](c2ccc(C(=O)NCC)cc2)c2cccc(OC)c2)C[C@H]1C	4.9	–	–	48	–	169 nM	34.4 nM	1630 nM	–
C=CCN1C[C@H](C)N([C@H](c2ccc(C(=O)N(CCC)CCC)cc2)c2cccc(OC)c2)C[C@H]1C	305	811	6080 nM	> 763	7.5 nM	3990 nM	13.1 nM	> 10000 nM	–
C=CCN1C[C@H](C)N([C@H](c2ccc(C(=O)NCC)cc2)c2cccc(OC)c2)C[C@H]1C	1.6	–	–	2.3	–	242 nM	–	345 nM	150 nM
C=CCN1C[C@H](C)N([C@@H](c2ccc(C(N)=O)cc2)c2cccc(OC)c2)C[C@H]1C	> 6.4	–	–	> 6.4	–	> 2500 nM	389 nM	> 2500 nM	–
C=CCN1C[C@H](C)N([C@H](c2ccc(C(=O)NC(CC)CC)cc2)c2cccc(OC)c2)C[C@H]1C	> 14	–	–	> 14	–	> 2500 nM	176 nM	> 2500 nM	–
C=CCN1C[C@H](C)N([C@@H](c2ccc(C(=O)N(C)C)cc2)c2cccc(OC)c2)C[C@H]1C	> 11	–	–	> 11	–	> 2500 nM	234 nM	> 2500 nM	–
C=CCN1C[C@H](C)N([C@@H](c2ccc(C(=O)N(CCC)CCC)cc2)c2cccc(OC)c2)C[C@H]1C	28	–	–	> 65	–	4340 nM	153 nM	> 10000 nM	–
C=CCN1C[C@H](C)N([C@@H](c2ccc(C(=O)N(CC)CCCC)cc2)c2cccc(OC)c2)C[C@H]1C	39	–	–	> 66	–	5880 nM	151 nM	> 10000 nM	–
C=CCN1C[C@H](C)N([C@H](c2ccc(C(N)=O)cc2)c2cccc(OC)c2)C[C@H]1C	> 5.5	–	–	> 5.5	–	> 2500 nM	451 nM	> 2500 nM	–
C=CCN1C[C@H](C)N([C@@H](c2ccc(C(=O)N3CCCCC3)cc2)c2cccc(OC)c2)C[C@H]1C	> 5.5	–	–	> 22	–	> 2500 nM	450 nM	> 10000 nM	–
C=CCN1C[C@H](C)N([C@@H](c2ccc(C(=O)N(C)CC)cc2)c2cccc(OC)c2)C[C@H]1C	> 41	–	–	> 41	–	> 2500 nM	60.6 nM	> 2500 nM	–
C=CCN1C[C@H](C)N([C@H](c2ccc(C(=O)N(CC)CCCC)cc2)c2cccc(OC)c2)C[C@H]1C	286	327	3340 nM	> 1520	10.2 nM	1890 nM	6.6 nM	> 10000 nM	–
C=CCN1C[C@H](C)N([C@H](c2ccc(C(=O)N3CCCCC3)cc2)c2cccc(OC)c2)C[C@H]1C	> 171	158	6000 nM	> 684	38 nM	> 2500 nM	14.6 nM	> 10000 nM	–
C=CCN1C[C@H](C)N([C@H](c2ccc(C(=O)N3CCCC3)cc2)c2cccc(OC)c2)C[C@H]1C	> 138	233	6190 nM	> 552	26.6 nM	> 2500 nM	18.1 nM	> 10000 nM	–
C=CCN1C[C@H](C)N([C@H](c2ccc(C(=O)N(C)C)cc2)c2cccc(OC)c2)C[C@H]1C	679	540	9720 nM	> 2080	18 nM	3260 nM	4.8 nM	> 10000 nM	–
C=CCN1C[C@H](C)N([C@H](c2ccc(C(=O)N(C)CC)cc2)c2cccc(OC)c2)C[C@H]1C	1760	1510	12100 nM	> 2380	8 nM	7370 nM	4.2 nM	> 10000 nM	–
C=CCN1C[C@H](C)N([C@@H](c2ccc(C(=O)N(CCCC)CCCC)cc2)c2cccc(OC)c2)C[C@H]1C	> 5.5	–	–	> 5.5	–	> 2500 nM	129 nM	> 2500 nM	–
C=CCN1C[C@H](C)N([C@H](c2ccc(C(=O)N3CCCCCC3)cc2)c2cccc(OC)c2)C[C@H]1C	> 305	344	4470 nM	> 1220	13 nM	> 2500 nM	8.2 nM	> 10000 nM	–
C=CCN1C[C@H](C)N([C@H](c2ccc(C(=O)N(CCCC)CCCC)cc2)c2cccc(OC)c2)C[C@H]1C	> 71	–	–	> 71	–	> 2500 nM	34.5 nM	> 2500 nM	–
C=CCN1C[C@H](C)N([C@H](c2ccc(C(=O)NC(C)(C)C)cc2)c2cccc(OC)c2)C[C@H]1C	> 8.9	–	–	> 8.9	–	> 2500 nM	281 nM	> 2500 nM	–
C=CCN1C[C@H](C)N([C@@H](c2ccc(C(=O)N3CCCCCC3)cc2)c2cccc(OC)c2)C[C@H]1C	> 20	–	–	> 81	–	> 2500 nM	124 nM	> 2500 nM	–
C=CCN1C[C@H](C)N([C@H](c2ccc(C(=O)N(CC)CC)cc2)c2cccc(OC)c2)C[C@H]1C [SNC-80]	–	–	–	–	–	–	–	7070 nM	–
